# Assays:
# Rattus norvegicus [1] = experiment: Percent increase in liver weight in rats when a 50 mg/Kg dose was administered; assay type: functional
# [2] = Percent change in high density lipoprotein cholesterol
# Rattus norvegicus [3] = experiment: Percent change in triglyceride concentration in serum from normocholesterolemic rats at dose 200 mg/kg (po)
# Rattus norvegicus [4] = experiment: Percent change in low density lipoproteins cholesterol concentration in serum from normocholesterolemic rats at dose 200 mg/kg (po)
# Rattus norvegicus [5] = experiment: Percent change in total cholesterol concentration in serum from normocholesterolemic rats at dose 200 mg/kg (po)
# Rattus norvegicus [6] = experiment: Percent change in high density lipoproteins cholesterol concentration in serum from normocholesterolemic rats at dose 200 mg/kg (po)
# Rattus norvegicus [7] = experiment: Percent change in high density lipoproteins cholesterol concentration in serum from hypercholesterolemic rats at dose 40 mg/kg (po); assay type: functional
# Method in brief: (§1)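 Rats were fed 1.5% cholesterol/0.5% cholic acid diet for 7 days, with compounds given by gavage over the last 4 days as a 0.5% Methocel suspension (0.5 mL/100 g). Rats were fasted overnight, killed on day 8 and bled under light CO₂ anesthesia. HDL was isolated by heparin-MnCl₂ precipitation (8000 rpm, 15 min, 4 °C). Total and HDL cholesterol were measured enzymatically-colorimetrically; % change vs control.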
# Rattus norvegicus [8] = experiment: Percent increase in liver weight in rats when administered perorally; assay type: functional
# Rattus norvegicus [9] = experiment: Percent change in total cholesterol concentration in serum from hypercholesterolemic rats at dose 40 mg/kg (po); assay type: functional
# Rattus norvegicus [10] = experiment: Percent change in total cholesterol concentration in serum from normocholesterolemic rats at dose 100 mg/kg (po)
# Rattus norvegicus [11] = experiment: Percent change in high density lipoproteins cholesterol concentration in serum from normocholesterolemic rats at dose 100 mg/kg (po)
# Rattus norvegicus [12] = experiment: Percent change in low density lipoproteins cholesterol concentration in serum from normocholesterolemic rats at dose 100 mg/kg (po)
# Rattus norvegicus [13] = experiment: Percent change in triglyceride concentration in serum from normocholesterolemic rats at dose 100 mg/kg (po)
# Rattus norvegicus [14] = experiment: Compound was tested for its activity in diet-induced Hypercholesterolemic rats at dose 50 mg/kg after peroral administration palmitoyl-CoA oxidation activity(per mg) of protein; assay type: functional; conditions: route oral
# Rattus norvegicus [15] = experiment: Compound was tested for its activity in diet-induced Hypercholesterolemic rats at dose 50 mg/kg after peroral administration carnitine acetyl transferase activity(per mg) of protein; assay type: functional; conditions: route oral
# Rattus norvegicus [16] = experiment: Compound was tested for Hepatic peroxisomal proliferation effect in male rats treated for 7 days at dose 50 mg/kg concentration of hepatic proteins(mg/g) in liver; assay type: functional, organism-based; set-up: dose 50 mg/kg
# [17] = Compound was tested for Hepatic peroxisomal proliferation effect in male rats treated for 7 days at dose 50 mg/kg ratio of % liver weight to % body weight; assay type: functional
# Rattus norvegicus [18] = experiment: Compound was tested for Hepatic peroxisomal proliferation effect in male rats treated for 7 days at dose 50 mg/kg protein; assay type: functional
# Rattus norvegicus [19] = experiment: Percent change in high density lipoproteins cholesterol concentration in serum from hypercholesterolemic rats at dose 37 mg/kg (po); assay type: functional; method in brief: as §1
# Rattus norvegicus [20] = organism: Rattus norvegicus; experiment: Compound was tested in vitro for inhibition of Cholesterol biosynthesis in rat liver slices, % inhibition of [14C]acetate incorporation in neutral lipids at 2 e10-4 concentration; assay type: functional
# Method in brief: (§2)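 Liver slices (250 mg) from fed male rats were incubated in Krebs-Ringer bicarbonate, pH 7.4, with 4 mM [2-¹⁴C]acetate under 95% O₂-5% CO₂. Compounds were tested at a final 2 × 10⁻⁴ M, or 5 × 10⁻⁵ M for one compound. ¹⁴C incorporation into cholesterol and into petroleum-ether-soluble nonsaponifiable neutral lipids gave % inhibition; mean of four determinations.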
# Rattus norvegicus [21] = organism: Rattus norvegicus; experiment: Compound was tested in vitro for inhibition of Cholesterol biosynthesis in rat liver slices, % inhibition of [14C]-acetate incorporation in cholesterol at 2 e10-4 concentration; assay type: functional; method in brief: as §2
# Rattus norvegicus [22] = experiment: Percent change in total cholesterol concentration in serum from hypercholesterolemic rats at dose 37 mg/kg (po); assay type: functional
# Rattus norvegicus [23] = experiment: Percent change in high density lipoproteins cholesterol concentration in serum from hypercholesterolemic rats at dose 10 mg/kg (po); assay type: functional; method in brief: as §1
# Rattus norvegicus [24] = experiment: Percent change in total cholesterol concentration in serum from hypercholesterolemic rats at dose 10 mg/kg (po); assay type: functional; method in brief: as §1
# Rattus norvegicus [25] = organism: Rattus norvegicus; experiment: Compound was tested in vitro for inhibition of Cholesterol biosynthesis in rat liver slices, % inhibition of [14C]acetate incorporation in neutral lipids; assay type: functional; method in brief: as §2
# Rattus norvegicus [26] = organism: Rattus norvegicus; experiment: Compound was tested in vitro for inhibition of Cholesterol biosynthesis in rat liver slices, % inhibition of [14C]acetate incorporation in cholesterol; assay type: functional; method in brief: as §2
# Rattus norvegicus [27] = experiment: Percent change in total cholesterol concentration in serum from hypercholesterolemic rats at dose 30 mg/kg (po); assay type: functional; method in brief: as §1
# Rattus norvegicus [28] = experiment: Percent change in high density lipoproteins cholesterol concentration in serum from hypercholesterolemic rats at dose 30 mg/kg (po); assay type: functional; method in brief: as §1
# Rattus norvegicus [29] = experiment: Percent change in total cholesterol concentration in serum from hypercholesterolemic rats at dose 21 mg/kg (po); assay type: functional; method in brief: as §1
# Rattus norvegicus [30] = experiment: Percent change in high density lipoproteins cholesterol concentration in serum from hypercholesterolemic rats at dose 21 mg/kg (po); assay type: functional; method in brief: as §1
# Rattus norvegicus [31] = experiment: Percent change in high density lipoproteins cholesterol concentration in serum from hypercholesterolemic rats at dose 42.5 mg/kg (po); assay type: functional; method in brief: as §1
# Rattus norvegicus [32] = experiment: Percent change in total cholesterol concentration in serum from hypercholesterolemic rats at dose 42.5 mg/kg (po); assay type: functional
# Rattus norvegicus [33] = experiment: Percent change in total cholesterol concentration in serum from hypercholesterolemic rats at dose 25 mg/kg (po); assay type: functional; method in brief: as §1
# Rattus norvegicus [34] = experiment: Percent change in high density lipoproteins cholesterol concentration in serum from hypercholesterolemic rats at dose 25 mg/kg (po); assay type: functional; method in brief: as §1
# [35] = Compound was tested for Enzyme induction effect in male rats treated for 5 days at dose 50 mg/kg; ratio of % liver weight to % body weight; assay type: functional
# Method in brief: (§3)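 Male OFA-ICO SD rats were dosed orally for 5 days, with test compounds at 50 mg/kg/day and sodium phenobarbital at 75 mg/kg/day. Liver was homogenized in 1.15% KCl-0.01 M phosphate, pH 7.5. Microsomes were spun from the 9000g supernatant at 105000g and assayed for protein, cytochrome P-450, aniline p-hydroxylation (µmol p-aminophenol/20 min) and aminopyrine N-demethylation (µmol HCHO/5 min). Liver/body weight was also recorded. Mean ± SEM of four rats; Dunnett's test.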
# Rattus norvegicus [36] = experiment: Compound was tested for Enzyme induction effect in male rats treated for 5 days at dose 50 mg/kg concentration of cytochrome […]( mmol/mg) of protein; assay type: functional; method in brief: as §3
# Rattus norvegicus [37] = experiment: Compound was tested for Enzyme induction effect in male rats treated for 5 days at dose 50 mg/kg aminopyrine N-demethylase activity (per g) of liver; assay type: functional; method in brief: as §3
# Rattus norvegicus [38] = experiment: Compound was tested for Hepatic peroxisomal proliferation effect in male rats treated for 7 days at dose 50 mg/kg carnitine acetyl transferase activity(per mg) of protein; assay type: functional
# Method in brief: (§4)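 Male OFA-ICO SD rats received oral doses of 50 mg/kg/day for 1 week. Liver was homogenized in 0.25 M sucrose-0.01 M phosphate-0.1% ethanol, pH 7, then diluted in incubation buffer with 0.1% Triton X-100 and centrifuged. Supernatants were assayed for catalase (K, sec⁻¹), carnitine acetyltransferase (nmol CoASH/min) and cyanide-insensitive palmitoyl-CoA oxidation (nmol NAD⁺ reduced/min). Mean ± SEM of three rats; Dunnett's test.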
# Rattus norvegicus [39] = experiment: Compound was tested for Hepatic peroxisomal proliferation effect in male rats treated for 7 days at dose 50 mg/kg palmitoyl-CoA oxidation activity(per mg) of protein; assay type: functional; method in brief: as §4
# Rattus norvegicus [40] = experiment: Percent change in low density lipoproteins cholesterol concentration in serum from normocholesterolemic rats at dose 50 mg/kg (po)
# Rattus norvegicus [41] = experiment: Compound was tested for Enzyme induction effect in male rats treated for 5 days at dose 50 mg/kg aniline p-hydroxylase activity(per g) of liver; assay type: functional; method in brief: as §3
# Rattus norvegicus [42] = experiment: Compound was tested for Hepatic peroxisomal proliferation effect in male rats treated for 7 days at dose 50 mg/kg catalase activity (per mg) of protein; assay type: functional; method in brief: as §4
# Rattus norvegicus [43] = experiment: Compound was tested for Enzyme induction effect in male rats treated for 5 days at dose 50 mg/kg concentration of microsomal proteins (mg/g) of liver; assay type: functional, organism-based; set-up: dose 50 mg/kg; method in brief: as §3
# Rattus norvegicus [44] = experiment: Percent change in triglyceride concentration in serum from normocholesterolemic rats at dose 50 mg/kg (po)
# Rattus norvegicus [45] = experiment: Percent change in total cholesterol concentration in serum from hypercholesterolemic rats at dose 50 mg/kg (po); assay type: functional
# [46] = Compound was tested for Enzyme induction effect in male rats treated for 5 days at dose 50 mg/kg ratio of % liver weight to % body weight; assay type: functional; method in brief: as §3
# Rattus norvegicus [47] = experiment: Compound was tested for Enzyme induction effect in male rats treated for 5 days at dose 50 mg/kg aminopyrine N-demethylase activity(per g) of liver; assay type: functional; method in brief: as §3
# Rattus norvegicus [48] = experiment: Compound was tested for Enzyme induction effect in male rats treated for 5 days at dose 50 mg/kg concentration of cytochrome […]( mmol/mg) in protein; assay type: functional; method in brief: as §3
# Rattus norvegicus [49] = experiment: Percent change in high density lipoproteins cholesterol concentration in serum from hypercholesterolemic rats at dose 50 mg/kg (po); assay type: functional; method in brief: as §1
# Rattus norvegicus [50] = organism: Rattus norvegicus; experiment: Compound was tested in vitro for inhibition of Cholesterol biosynthesis in rat liver slices, % inhibition of [14C]acetate incorporation in neutral lipids at 5 e10-5 concentration; assay type: functional; method in brief: as §2
# Rattus norvegicus [51] = experiment: Compound was tested for Enzyme induction effect in male rats treated for 5 days at dose 50 mg/kg concentration of microsomal proteins(mg/g) in liver; assay type: functional, organism-based; set-up: dose 50 mg/kg; method in brief: as §3
# Rattus norvegicus [52] = organism: Rattus norvegicus; experiment: Compound was tested in vitro for inhibition of Cholesterol biosynthesis in rat liver slices, % inhibition of [14C]acetate incorporation in cholesterol at 5 e10-5 concentration; assay type: functional; method in brief: as §2
structure (smiles),measurement,setting,value
CCOC(=O)C(C)(C)Oc1ccc(Cl)cc1 [CLOFIBRATE],Change,Rattus norvegicus [1],25%
same,Percent change in HDL cholesterol,[2],13
same,Change,Rattus norvegicus [3],-52%
same,Change,Rattus norvegicus [4],-40%
same,Change,Rattus norvegicus [5],-35%
same,Change,Rattus norvegicus [6],-32%
O=C(O)c1cccc2c1C(=O)C(n1ccnc1)CC2 (centres undefined),Change,Rattus norvegicus [7],-9%
same,Change,Rattus norvegicus [8],-4%
same,Change,Rattus norvegicus [9],-19%
CC(C)OC(=O)C(C)(C)Oc1ccc(C(=O)c2ccc(Cl)cc2)cc1 [FENOFIBRATE],Change,Rattus norvegicus [1],38%
same,Percent change in HDL cholesterol,[2],7
same,Change,Rattus norvegicus [10],-28%
same,Change,Rattus norvegicus [11],-27%
same,Change,Rattus norvegicus [12],-31%
same,Change,Rattus norvegicus [13],-50%
CCC1(c2ccccc2)C(=O)NC(=O)NC1=O [PHENOBARBITAL],Activity,Rattus norvegicus [14],1.15
same,Activity,Rattus norvegicus [15],4.2
same,Concentration,Rattus norvegicus [16],40.6
same,Ratio,[17],4.32%
same,Activity,Rattus norvegicus [18],1.92
CN(C)c1ccc2c(c1)C(=O)C(n1ccnc1)CC2 (centres undefined),Change,Rattus norvegicus [19],69%
same,Inhibition,Rattus norvegicus [20],0%
same,Inhibition,Rattus norvegicus [21],55%
same,Change,Rattus norvegicus [22],-37%
same,Change,Rattus norvegicus [8],11%
COc1ccc2c(c1)CCC(n1ccnc1)C2=O (centres undefined),Change,Rattus norvegicus [23],34%
same,Change,Rattus norvegicus [24],-37%
same,Change,Rattus norvegicus [8],0%
CCCCCCCCCCCCn1ccnc1,Inhibition,Rattus norvegicus [25],14%
same,Inhibition,Rattus norvegicus [26],66%
O=C1c2ccc(Br)cc2CCC1n1ccnc1 (centres undefined),Change,Rattus norvegicus [27],-84%
same,Change,Rattus norvegicus [8],31%
same,Change,Rattus norvegicus [28],228%
CC1Oc2cc(O)c(Br)cc2C(=O)C1n1ccnc1 (centres undefined),Change,Rattus norvegicus [29],-10%
same,Change,Rattus norvegicus [30],2%
same,Change,Rattus norvegicus [8],1%
CC1Oc2ccc(C(=O)O)cc2C(=O)C1n1ccnc1 (centres undefined),Change,Rattus norvegicus [31],-18%
same,Change,Rattus norvegicus [32],-12%
same,Change,Rattus norvegicus [8],3%
CCCc1cc2c(cc1O)OC(C)C(n1ccnc1)C2=O (centres undefined),Change,Rattus norvegicus [33],-15%
same,Change,Rattus norvegicus [8],8%
same,Change,Rattus norvegicus [34],28%
O=C1c2cc(Cl)ccc2OCC1n1ccnc1 (centres undefined),Change,Rattus norvegicus [1],34%
same,Percent change in HDL cholesterol,[2],153
same,Inhibition,Rattus norvegicus [20],0%
same,Ratio,[35],4.4%
same,Inhibition,Rattus norvegicus [21],0%
same,Concentration,Rattus norvegicus [16],216
same,Activity,Rattus norvegicus [36],2.46
same,Ratio,[17],4.36%
same,Activity,Rattus norvegicus [37],2.98
same,Activity,Rattus norvegicus [38],2.9
same,Activity,Rattus norvegicus [39],4.1
same,Change,Rattus norvegicus [40],-53%
same,Activity,Rattus norvegicus [41],0.93
same,Activity,Rattus norvegicus [42],42.1
same,Change,Rattus norvegicus [8],28%
same,Concentration,Rattus norvegicus [43],42.5
same,Change,Rattus norvegicus [44],-46%
O=C1c2ccc(O)c(Br)c2CCC1n1ccnc1 (centres undefined),Change,Rattus norvegicus [45],-44%
same,Ratio,[46],3.24%
same,Activity,Rattus norvegicus [47],1.69
same,Activity,Rattus norvegicus [48],0.98
same,Change,Rattus norvegicus [49],109%
same,Activity,Rattus norvegicus [41],0.67
same,Change,Rattus norvegicus [8],13%
same,Inhibition,Rattus norvegicus [50],0%
same,Concentration,Rattus norvegicus [51],28
same,Inhibition,Rattus norvegicus [52],0%
